Measurements taken from ChEMBL document CHEMBL1123309, “Esters and lactones of phenolic amino carboxylic acids: prodrugs for iron chelation” (J Med Chem, 1986).

Assays:
Mus musculus [1] = test: BDF1 male mice were administered with the compound and number of survivors was determined at a dose 300 mg/kg peroral out of 6 tested; assay type: functional; conditions: route oral
How it was run: (§1)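 Male BDF1 mice were iron-loaded by transfusion of canine red cells. The cells were heparinised, washed twice in isotonic saline and heated at 50 °C for 30 min. Dosing started two days after the last transfusion, once daily for 7 consecutive days. Compounds were given in distilled water or as a fine aqueous suspension with Polysorbate 80 (2% final). Toxic signs were recorded daily and survivors counted per group.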

Mus musculus [2] = test: BDF1 male mice were administered with 75 mg/kg orally and percent change in iron levels was determined in Spleen; assay type: functional; conditions: route oral
How it was run: (§2)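 Hypertransfused male BDF1 mice (canine red cells, washed and heated at 50 °C for 30 min) were dosed orally for 7 days with compound in distilled water or a fine suspension with Polysorbate 80 (2% final). Daily group urine and pooled feces (1 N HCl digest, 90 °C, 30 min, triplicate) were collected, and liver and spleen were homogenized. Iron was measured by atomic absorption and reported as % change vs transfused control.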

Mus musculus [3] = test: BDF1 male mice were administered with 75 mg/kg orally and percent change in iron levels was determined in Feces; assay type: functional; conditions: route oral; how it was run: as §2
Mus musculus [4] = test: BDF1 male mice were administered with 400 mg/kg orally and percent change in iron levels was determined in Liver; assay type: functional; conditions: route oral; how it was run: as §2
Mus musculus [5] = test: BDF1 male mice were administered with the compound and number of survivors was determined at a dose 600 mg/kg peroral out of 6 tested; assay type: functional; conditions: route oral; how it was run: as §1
[6] = First order rate constant was determined Spectrophotometrically at pH 7.5
Mus musculus [7] = test: BDF1 male mice were administered with 600 mg/kg orally and percent change in iron levels was determined in Feces; assay type: functional; conditions: route oral; how it was run: as §2
Mus musculus [8] = test: BDF1 male mice were administered with 300 mg/kg orally and percent change in iron levels was determined in Spleen; assay type: functional; conditions: route oral; how it was run: as §2
Mus musculus [9] = test: BDF1 male mice were administered with 300 mg/kg orally and percent change in iron levels was determined in Feces; assay type: functional; conditions: route oral; how it was run: as §2
Mus musculus [10] = test: BDF1 male mice were administered with 75 mg/kg orally and percent change in iron levels was determined in Liver; assay type: functional; conditions: route oral; how it was run: as §2
Mus musculus [11] = test: BDF1 male mice were administered with 300 mg/kg orally and percent change in iron levels was determined in Urine; assay type: functional; conditions: route oral; how it was run: as §2
Mus musculus [12] = test: BDF1 male mice were administered with the compound and number of survivors was determined at a dose 400 mg/kg peroral out of 10 tested; assay type: functional; conditions: route oral; how it was run: as §1
Mus musculus [13] = test: BDF1 male mice were administered with 600 mg/kg orally and percent change in iron levels was determined in Spleen; assay type: functional; conditions: route oral; how it was run: as §2
Mus musculus [14] = test: BDF1 male mice were administered with 400 mg/kg orally and percent change in iron levels was determined in Spleen; assay type: functional; conditions: route oral; how it was run: as §2
Mus musculus [15] = test: BDF1 male mice were administered with the compound and number of survivors was determined at a dose 75 mg/kg peroral out of 6 tested; assay type: functional; conditions: route oral; how it was run: as §1
Mus musculus [16] = test: BDF1 male mice were administered with 300 mg/kg orally and percent change in iron levels was determined in Liver; assay type: functional; conditions: route oral; how it was run: as §2
Mus musculus [17] = test: BDF1 male mice were administered with 600 mg/kg orally and percent change in iron levels was determined in Urine; assay type: functional; conditions: route oral; how it was run: as §2
Mus musculus [18] = test: BDF1 male mice were administered with 150 mg/kg orally and percent change in iron levels was determined in Feces; assay type: functional; conditions: route oral
How it was run: (§3)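 Male BDF1 mice made iron-overloaded by transfusion of washed, heat-treated (50 °C, 30 min) canine red cells. Dosing began 2 days after the last transfusion, once daily for 7 days, in distilled water or 2% Polysorbate 80 suspension. Daily group urine was collected. Pooled feces were digested in 1 N HCl (90 °C, 30 min). Liver and spleen were homogenized in saline. Iron was measured by atomic absorption and expressed as % change vs transfused controls.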

Mus musculus [19] = test: BDF1 male mice were administered with 400 mg/kg orally and percent change in iron levels was determined in Feces; assay type: functional; conditions: route oral; how it was run: as §2
Mus musculus [20] = test: BDF1 male mice were administered with 150 mg/kg orally and percent change in iron levels was determined in Liver; assay type: functional; conditions: route oral; how it was run: as §3
Mus musculus [21] = test: BDF1 male mice were administered with 150 mg/kg orally and percent change in iron levels was determined in Urine; assay type: functional; conditions: route oral; how it was run: as §3
Mus musculus [22] = test: BDF1 male mice were administered with 400 mg/kg orally and percent change in iron levels was determined in Urine; assay type: functional; conditions: route oral; how it was run: as §2
Mus musculus [23] = test: BDF1 male mice were administered with 75 mg/kg orally and percent change in iron levels was determined in Urine; assay type: functional; conditions: route oral; how it was run: as §2
Mus musculus [24] = test: BDF1 male mice were administered with 150 mg/kg orally and percent change in iron levels was determined in Spleen; assay type: functional; conditions: route oral; how it was run: as §3
Mus musculus [25] = test: BDF1 male mice were administered with the compound and number of survivors was determined at a dose 150 mg/kg peroral out of 6 tested; assay type: functional; conditions: route oral; how it was run: as §1
Mus musculus [26] = test: BDF1 male mice were administered with 600 mg/kg orally and percent change in iron levels was determined in Liver; assay type: functional; conditions: route oral; how it was run: as §2
[27] = Half life was determined at pH 7.5 in the presence of Fe(III) Half life was determined Spectrophotometrically
Mus musculus [28] = test: BDF1 male mice were administered with 200 mg/kg intraperitoneally and number of survivors was determined out of 10 tested; assay type: functional; conditions: route intraperitoneal; how it was run: as §1
Mus musculus [29] = test: BDF1 male mice were administered with 200 mg/kg intraperitoneally and percent change in iron levels was determined in Spleen; assay type: functional; conditions: route intraperitoneal; how it was run: as §3
Mus musculus [30] = test: BDF1 male mice were administered with 200 mg/kg intraperitoneally and percent change in iron levels was determined in Urine; assay type: functional; conditions: route intraperitoneal; how it was run: as §3
Mus musculus [31] = test: BDF1 male mice were administered with 200 mg/kg intraperitoneally and percent change in iron levels was determined in Feces; assay type: functional; conditions: route intraperitoneal; how it was run: as §3
[32] = Half life was determined in the presence of Fe(III) Titrimetrically; assay type: ADME
How it was run: (§4)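 Metal and chelator were each 5 × 10⁻⁴ M. Constant pH was held with 0.05 M NaOH. Hydrolysis rate came from base consumption, with first-order kinetics.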

[33] = First order rate constant was determined in the presence of Fe(3+) Spectrophotometrically; assay type: ADME
How it was run: (§5)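 Iron(III)-promoted hydrolysis was followed spectrophotometrically in 50% aqueous methanol with Hepes buffer at pH 7.5 and 38 °C. Ester and ferric nitrate were each 1.7 × 10⁻⁴ M. The read-out was the rise in absorbance at 480 nm. Data were fitted by nonlinear least squares for consecutive first-order processes.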

Mus musculus [34] = test: BDF1 male mice were administered with 200 mg/kg peroral and number of survivors was determined out of 10 tested; assay type: functional; conditions: route oral; how it was run: as §1
[35] = First order rate constant was determined in the presence of Fe(3+) Titrimetrically; assay type: ADME; how it was run: as §4
Mus musculus [36] = test: BDF1 male mice were administered with 200 mg/kg peroral and percent change in iron levels was determined in Feces; assay type: functional; conditions: route oral; how it was run: as §3
Mus musculus [37] = test: BDF1 male mice were administered with 200 mg/kg peroral and percent change in iron levels was determined in Spleen; assay type: functional; conditions: route oral; how it was run: as §2
[38] = Half life was determined in the presence of Fe(III) Spectrophotometrically; assay type: ADME; how it was run: as §5
Mus musculus [39] = test: BDF1 male mice were administered with 200 mg/kg peroral and percent change in iron levels was determined in Urine; assay type: functional; conditions: route oral; how it was run: as §2
Mus musculus [40] = test: BDF1 male mice were administered with 200 mg/kg intraperitoneally and percent change in iron levels was determined in liver; assay type: functional; conditions: route intraperitoneal; how it was run: as §3
Mus musculus [41] = test: BDF1 male mice were administered with 200 mg/kg peroral and percent change in iron levels was determined in Liver; assay type: functional; conditions: route oral; how it was run: as §3

CC(C)OC(=O)CN(CCN(CC(=O)OC(C)C)Cc1ccccc1O)Cc1ccccc1O
No. of survivors (Mus musculus [1]): 6 | Iron change (Mus musculus [2]): -10% | Iron change (Mus musculus [3]): 1% | Iron change (Mus musculus [4]): -45% | No. of survivors (Mus musculus [5]): 6 | 10E2 k1 [6]: 0.542 min⁻¹ | Iron change (Mus musculus [7]): 5% | Iron change (Mus musculus [8]): -7% | Iron change (Mus musculus [9]): -1% | Iron change (Mus musculus [10]): -34% | Iron change (Mus musculus [11]): 76% | No. of survivors (Mus musculus [12]): 10 | Iron change (Mus musculus [13]): -27% | Iron change (Mus musculus [14]): -13% | No. of survivors (Mus musculus [15]): 6 | Iron change (Mus musculus [16]): -45% | Iron change (Mus musculus [17]): 141% | Iron change (Mus musculus [18]): 23% | Iron change (Mus musculus [19]): -5% | Iron change (Mus musculus [20]): -32% | Iron change (Mus musculus [21]): 33% | Iron change (Mus musculus [22]): 233% | Iron change (Mus musculus [23]): -10% | Iron change (Mus musculus [24]): 2% | No. of survivors (Mus musculus [25]): 6 | Iron change (Mus musculus [26]): -56% | half-life [27]: 2.15 h

O=C1CN(CCN2CC(=O)Oc3ccccc32)c2ccccc2O1
No. of survivors (Mus musculus [28]): 8 | Iron change (Mus musculus [29]): -17% | Iron change (Mus musculus [30]): 157% | Iron change (Mus musculus [31]): -65% | half-life [32]: 1.19 h | 10E2 k1 [33]: 0.587 min⁻¹ | No. of survivors (Mus musculus [34]): 10 | 10E2 k1 [35]: 0.97 min⁻¹ | Iron change (Mus musculus [36]): -2% | Iron change (Mus musculus [37]): -30% | half-life [38]: 1.97 h | Iron change (Mus musculus [39]): 93% | Iron change (Mus musculus [40]): -68% | Iron change (Mus musculus [41]): -56%
